Published values of several laboratories.
Protocols differ between the studies behind these lines.
Effect on: cell growth or viability

O=C(N[C@@H](Cc1ccccc1)C(=O)c1ncc(-c2ccccc2)s1)[C@H](Cc1ccccc1)NC(=O)N1CCOCC1 — CC50 (MRC-5 SV2): > 64 µM
COC(=O)c1c(C)ncn1CC(c1c[nH]c2ccccc12)c1c[nH]c2ccccc12 — CC50 (HaCaT; MTS; 24 h): > 20 µM
C[C@@H]1O[C@@H](OC[C@H]2O[C@@H](Oc3c(-c4ccc(O)c(O)c4)oc4cc(O)cc(O)c4c3=O)[C@H](O)[C@@H](O)[C@@H]2O)[C@H](O)[C@H](O)[C@H]1O — CC50 (CEM-GFP; MTT; 48 h): > 250 µg/mL
CCCCCCCCCCCCCCCCOP(=O)([O-])OCC[N+](C)(C)C — CC50 (HaCaT; MTS; 24 h): > 20 µM
Cc1ncnc2c1c(SC(F)(F)F)cn2[C@@H]1O[C@H](CO)[C@@H](O)[C@H]1O — CC50 (MRC-5 SV2; resazurin; 72 h): 36.8 µM
Cc1ccc(C(=O)Nc2ccc(S(=O)(=O)O)c3cc(S(=O)(=O)O)cc(S(=O)(=O)O)c23)cc1NC(=O)c1cccc(NC(=O)Nc2cccc(C(=O)Nc3cc(C(=O)Nc4ccc(S(=O)(=O)O)c5cc(S(=O)(=O)O)cc(S(=O)(=O)O)c45)ccc3C)c2)c1 — CC50 (MRC-5 SV2; resazurin; 72 h): > 64 µM
O=C(N[C@@H](Cc1ccccc1)C(=O)c1ncc(-c2ccccc2)o1)[C@H](Cc1ccccc1)NC(=O)N1CCOCC1 — CC50 (MRC-5 SV2): > 64 µM
N=C(N)c1ccc(/N=N/Nc2ccc(C(=N)N)cc2)cc1 — CC50 (MRC-5 SV2; resazurin; 72 h): > 64 µM
Cc1cn([C@H]2C[C@H](N=[N+]=[N-])[C@@H](CO)O2)c(=O)[nH]c1=O — CC50 (CEM-GFP; MTT; 48 h): > 200 µg/mL
CCOC(=O)c1cn(CC(c2cn(C)c3ccc(C)cc23)c2cn(C)c3ccc(C)cc23)c(C)c1C(=O)OC — CC50 (HaCaT; MTS; 24 h): > 20 µM
O=C(N[C@@H](Cc1ccccc1)C(=O)c1cn(COCc2ccccc2)nn1)[C@H](Cc1ccccc1)NC(=O)N1CCOCC1 — CC50 (MRC-5 SV2): > 64 µM
